ChEMBL document CHEMBL1142628, “Antineoplastic agents 430. Isolation and structure of cribrostatins 3, 4, and 5 from the republic of maldives cribrochalina species” (2000)
Converted amounts (≈) assume the structure as drawn. The source made the active and inactive calls. The calls are words filed in the database; no cut-off is given here.

How the values were obtained:
BXPC-3 = test: Growth inhibition of human BXPC3 cells; type: functional
OVCAR-3 = test: Growth inhibition of human OVCAR-3 cells; type: functional
Procedure, shortened: (§1)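 NCI 60-cell-line screen run by the standard NCI protocol. Each test agent ran in quadruplicate, with a top concentration of 10^-5 M and five log-spaced dilutions. GI50 values were averaged and reported as negative log GI50.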

SF-295 [1] = test: (§2) Growth inhibition of human SF295 cells; type: functional
Procedure, shortened: (§3)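 NCI human tumor cell line panel screen run to the standard NCI protocol. Each compound tested in quadruplicate with a top concentration of 10^-5 M and five log-spaced dilutions. GI50 values were averaged across replicates and reported as negative log GI50.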

NCI-H460 [2] = test: (§4) Growth inhibition of human NCI-H460 cells; type: functional; procedure, shortened: as §1
KM-20L2 = test: Growth inhibition of human KM20L2 cells; type: functional
DU-145 = test: Growth inhibition of human DU145 cells; type: functional; procedure, shortened: as §1
P388 = test: Growth inhibition of mouse P388 cells; type: functional
Candida albicans = test: Antifungal activity against Candida albicans ATCC 90028 at 100 ug/disk by disk diffusion method; type: functional, organism-based
Cryptococcus neoformans = test: Antifungal activity against Cryptococcus neoformans ATCC 90112 at 100 ug/disk by disk diffusion method; type: functional, organism-based
Micrococcus luteus = test: Antibacterial activity against Micrococcus luteus Presque Isle 456 at 100 ug/disk by disk diffusion method; type: functional, organism-based
Staphylococcus aureus = test: Antibacterial activity against Staphylococcus aureus ATCC 29213 at 100 ug/disk by disk diffusion method; type: functional, organism-based
Enterococcus faecalis = test: Antibacterial activity against Enterococcus faecalis ATCC 29212 at 100 ug/disk by disk diffusion method; type: functional, organism-based
Bacillus subtilis = test: Antibacterial activity against Bacillus subtilis Presque Isle 620 at 100 ug/disk by disk diffusion method; type: functional, organism-based
Streptococcus pneumoniae = test: Antibacterial activity against Streptococcus pneumoniae ATCC 6303 at 100 ug/disk by disk diffusion method; type: functional, organism-based
[3] = test system: Stenotrophomonas maltophilia; test: Antibacterial activity against Stenotrophomonas maltophilia ATCC 13637 at 100 ug/disk by disk diffusion method; type: functional, organism-based
Escherichia coli = test: Antibacterial activity against Escherichia coli ATCC 25922 at 100 ug/disk by disk diffusion method; type: functional, organism-based
Enterobacter cloacae = test: Antibacterial activity against Enterobacter cloacae ATCC 13047 at 100 ug/disk by disk diffusion method; type: functional, organism-based
Neisseria gonorrhoeae [4] = test: Antibacterial activity against Neisseria gonorrhoeae ATCC 49226 by disk diffusion method; type: functional
Neisseria gonorrhoeae [5] = test: Antibacterial activity against penicillin-resistant Neisseria gonorrhoeae isolate by disk diffusion method; type: functional
CCRF-CEM = test: Growth inhibition of human CCRF-CEM cells; type: functional; procedure, shortened: as §1
[6] = Growth inhibition of human HL60(TB) cells; type: functional, HL-60(TB); details: HL-60
Procedure, shortened: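 NCI human tumour cell-line panel screen run by the standard NCI protocol. Each compound was tested in quadruplicate, with an upper concentration limit of 10^-5 M and five log-spaced dilutions. GI50 values were averaged and reported as negative log GI50.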

K562 = test: Growth inhibition of human K562 cells; type: functional; procedure, shortened: as §1
MOLT-4 = test: Growth inhibition of human MOLT4 cells; type: functional; procedure, shortened: as §1
RPMI-8226 = test: Growth inhibition of human RPMI8226 cells; type: functional; procedure, shortened: as §1
SR = test: Growth inhibition of human SR cells; type: functional; procedure, shortened: as §3
A549 = test: Growth inhibition of human A549/ATCC cells; type: functional; procedure, shortened: as §1
HOP-62 = test: Growth inhibition of human HOP62 cells; type: functional; procedure, shortened: as §1
HOP-92 = test: Growth inhibition of human HOP92 cells; type: functional; procedure, shortened: as §1
NCI-H226 = test: Growth inhibition of human NCI-H226 cells; type: functional; procedure, shortened: as §1
NCI-H460 [7] = test: as §4; type: functional; procedure, shortened: as §1; remark: listed apart in the source
NCI-H522 = test: Growth inhibition of human NCI-H522 cells; type: functional; procedure, shortened: as §1
COLO 205 = test: Growth inhibition of human COLO205 cells; type: functional; procedure, shortened: as §1
KM12 = test: Growth inhibition of human KM12 cells; type: functional; procedure, shortened: as §1
SW-620 = test: Growth inhibition of human SW620 cells; type: functional; procedure, shortened: as §3
SNB-75 = test: Growth inhibition of human SNB75 cells; type: functional; procedure, shortened: as §3
U-251 = test: Growth inhibition of human U251 cells; type: functional; procedure, shortened: as §3
LOX IMVI = test: Growth inhibition of human LOX IMVI cells; type: functional; procedure, shortened: as §1
Malme-3M = test: Growth inhibition of human MALME-3M cells; type: functional; procedure, shortened: as §1
SK-MEL-5 = test: Growth inhibition of human SK-MEL-5 cells; type: functional; procedure, shortened: as §3
UACC-62 = test: Growth inhibition of human UACC62 cells; type: functional; procedure, shortened: as §3
OVCAR-4 = test: Growth inhibition of human OVCAR4 cells; type: functional; procedure, shortened: as §1
OVCAR-8 = test: Growth inhibition of human OVCAR8 cells; type: functional; procedure, shortened: as §1
786-0 = test: Growth inhibition of human 786-0 cells; type: functional; procedure, shortened: as §1
ACHN = test: Growth inhibition of human ACHN cells; type: functional; procedure, shortened: as §1
RXF 393 = test: Growth inhibition of human RXF393 cells; type: functional; procedure, shortened: as §3
SN12C = test: Growth inhibition of human SN12C cells; type: functional; procedure, shortened: as §3
PC-3 = test: Growth inhibition of human PC3 cells; type: functional; procedure, shortened: as §1
MCF7 [8] = test: Growth inhibition of human MCF7 cells; type: functional; procedure, shortened: as §1
MCF7 [9] = test: Growth inhibition of human adriamycin-resistant MCF7 cells; type: functional; procedure, shortened: as §3
MDA-MB-231 = test: Growth inhibition of human MDA-MB-231/ATCC cells; type: functional; procedure, shortened: as §1
Hs-578T = test: Growth inhibition of human HS578T cells; type: functional; procedure, shortened: as §1
MDA-MB-435 = test: Growth inhibition of human MDA-MB-435 cells; type: functional; procedure, shortened: as §1
MDA-N = test: Growth inhibition of human MDA-N cells; type: functional; procedure, shortened: as §1
T47D = test: Growth inhibition of human T47D cells; type: functional; procedure, shortened: as §3
SF-268 = test: Growth inhibition of human SF268 cells; type: functional; procedure, shortened: as §3
SF-295 [10] = test: as §2; type: functional; procedure, shortened: as §3; remark: listed apart in the source
SF-539 = test: Growth inhibition of human SF539 cells; type: functional; procedure, shortened: as §3

SMILES: C/C=C(/C)C(=O)OCc1nccc2c1C(=O)C(N)=C(C)C2=O [CRIBROSTATIN 3]
- GI50 (BXPC-3): > 1 mg/L
- GI50 (OVCAR-3): 0.77 mg/L (≈ 2.56 µM)
- GI50 (SF-295 [1]): > 1 mg/L
- GI50 (NCI-H460 [2]): > 1 mg/L
- GI50 (KM-20L2): > 1 mg/L
- GI50 (DU-145): > 1 mg/L
- GI50 (P388): 2.49 mg/L (≈ 8.29 µM)
- EC50 (P388; read-out: ED50 (the source's name)): 2.5 mg/L (≈ 8.32 µM)
- Activity (Candida albicans): inactive
- Activity (Cryptococcus neoformans): inactive
- Activity (Micrococcus luteus): inactive
- Activity (Staphylococcus aureus): inactive
- Activity (Enterococcus faecalis): inactive
- Activity (Bacillus subtilis): inactive
- Activity (Streptococcus pneumoniae): inactive
- Activity [3]: inactive
- Activity (Escherichia coli): inactive
- Activity (Enterobacter cloacae): inactive
- MIC (Neisseria gonorrhoeae [4]): 0.0975 µg/disc
- MIC (Neisseria gonorrhoeae [5]): 0.39 µg/disc
- GI50 (CCRF-CEM): 4.27 µM
- GI50 [6]: 3.09 µM
- GI50 (K562): 7.41 µM
- GI50 (MOLT-4): 4.9 µM
- GI50 (RPMI-8226): 8.51 µM
- GI50 (SR): 3.39 µM
- GI50 (A549): 3.47 µM
- GI50 (HOP-62): 5.37 µM
- GI50 (HOP-92): 9.55 µM
- GI50 (NCI-H226): 7.08 µM
- GI50 (NCI-H460 [7]): 3.02 µM
- GI50 (NCI-H522): 3.89 µM
- GI50 (COLO 205): 5.89 µM
- GI50 (KM12): 4.9 µM
- GI50 (SW-620): 3.63 µM
- GI50 (SNB-75): 4.79 µM
- GI50 (U-251): 3.24 µM
- GI50 (LOX IMVI): 4.07 µM
- GI50 (Malme-3M): 0.617 µM
- GI50 (SK-MEL-5): 1.1 µM
- GI50 (UACC-62): 2.51 µM
- GI50 (OVCAR-4): 5.25 µM
- GI50 (OVCAR-8): 8.71 µM
- GI50 (786-0): 5.89 µM
- GI50 (ACHN): 9.55 µM
- GI50 (RXF 393): 4.9 µM
- GI50 (SN12C): 6.17 µM
- GI50 (PC-3): 2 µM
- GI50 (MCF7 [8]): 4.68 µM
- GI50 (MCF7 [9]): 4.57 µM
- GI50 (MDA-MB-231): 8.71 µM
- GI50 (Hs-578T): 6.31 µM
- GI50 (MDA-MB-435): 1.82 µM
- GI50 (MDA-N): 1.91 µM
- GI50 (T47D): 6.46 µM
- GI50 (SF-268): 6.31 µM
- GI50 (SF-295 [10]): 3.63 µM
- GI50 (SF-539): 4.79 µM
